In ChEMBL document CHEMBL4311932, “Novel zafirlukast derivatives exhibit selective antibacterial activity against Porphyromonas gingivalis” (Medchemcomm, 2019):
Active and inactive are the calls of the source. The calls are words filed in the database; no cut-off is given here.

Assays:
Porphyromonas gingivalis [1] = test: Antibacterial activity against Porphyromonas gingivalis 381 assessed as bacterial growth inhibition at 100 uM measured after 2 hrs in anaerobic condition by WST1 assay relative to control; assay type: functional; details: Porphyromonas gingivalis, 381, 2 h; read-out: GI
Method in brief: (§1)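 P. gingivalis 381 was grown anaerobically in BHI with 5 µg/mL hemin and 1 µg/mL menadione to log phase (3-4 h). Cultures at 10^6/well in 90 µL broth were exposed for 2 h, then given WST-1 for another 2 h. A450 was read with a 600 nm reference. % growth inhibition was taken against medium-only control, using DMSO vehicle and tetracycline 1 µg/mL as comparators.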

Porphyromonas gingivalis [2] = test: Antibacterial activity against Porphyromonas gingivalis 381 assessed as bacterial growth inhibition at 10 uM measured after 2 hrs in anaerobic condition by WST1 assay relative to control; assay type: functional; details: Porphyromonas gingivalis, 381, 2 h; read-out: GI; method in brief: as §1
[3] = system: Aggregatibacter actinomycetemcomitans; test: Antibacterial activity against Aggregatibacter actinomycetemcomitans JP2 assessed as bacterial growth inhibition at 1 to 100 uM after 2 hrs in anaerobic condition by WST1 assay; assay type: functional, organism-based
Method in brief: (§2)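 Log-phase cultures (3-4 h in BHI broth after overnight growth) were plated at 10^6 bacteria/well in 90 µL and treated for 2 h. WST-1 was then added for a further 2 h incubation, aerobic for S. sanguinis and anaerobic for the others, at 37 °C. A450 was read against a 600 nm reference. % inhibition = 100 × [OD(medium control) − OD(treated)]/OD(control). Compounds were dissolved in DMSO.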

Veillonella parvula = test: Antibacterial activity against Veillonella parvula ATCC 10790 assessed as bacterial growth inhibition at 1 to 100 uM after 2 hrs in anaerobic condition by WST1 assay; assay type: functional, organism-based; method in brief: as §2
Porphyromonas gingivalis [4] = test: Antibacterial activity against Porphyromonas gingivalis 381 assessed as bacterial growth inhibition at 1 uM measured after 2 hrs in anaerobic condition by WST1 assay relative to control; assay type: functional; details: Porphyromonas gingivalis, 381, 2 h; read-out: GI; method in brief: as §1
Streptococcus sanguinis = test: Antibacterial activity against Streptococcus sanguinis ATCC 10556 assessed as bacterial growth inhibition at 1 to 100 uM after 2 hrs in aerobic condition by WST1 assay relative to control; assay type: functional; method in brief: as §2
[5] = Induction of apoptosis in hTERT-immortalized human OKF6 cells assessed as viable cells at 1 to 10 uM after 24 hrs by AnnexinV-FITC/propidium iodide staining based flow cytometry analysis relative to control; details: read-out: Activity
Method in brief: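 After 24 h treatment of OKF6/hTERT cells, adherent cells (trypsinized) were pooled with cells recovered from supernatants and washed in PBS. They were stained with FITC-Annexin V plus propidium iodide for 15 min at room temperature. At least 10,000 events were acquired per sample (excitation 488 nm, emission 530 nm), with viable, apoptotic and necrotic fractions reported against DMSO.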

Fusobacterium nucleatum = test: Antibacterial activity against Fusobacterium nucleatum ATCC 25586 assessed as bacterial growth inhibition at 1 to 100 uM after 2 hrs in anaerobic condition by WST1 assay relative to control; assay type: functional; method in brief: as §2
Actinomyces naeslundii = test: Antibacterial activity against Actinomyces naeslundii ATCC 49340 assessed as bacterial growth inhibition at 1 to 100 uM after 2 hrs in anaerobic condition by WST1 assay; assay type: functional, organism-based; method in brief: as §2
[6] = Cytotoxicity against hTERT-immortalized human OKF6 cells assessed as cell death at 1 to 10 uM after 24 hrs by tryphan blue staining based assay
Method in brief: (§3)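 OKF6/hTERT keratinocytes were grown in Ker-SFM with 25 µg/mL bovine pituitary extract and 0.2 ng/mL EGF at 37 °C, 5% CO2. Cells were seeded overnight at 10^5/well and exposed for 24 h to 1 or 10 µM in DMSO. Cells were then trypsinized, washed, mixed 1:1 with trypan blue and counted automatically for % live/dead. Two independent experiments were run in duplicate.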

[7] = Cytotoxicity against hTERT-immortalized human OKF6 cells assessed as reduction in cell viability after 24 hrs by tryphan blue staining based assay; details: OKF6, 24 h
Method in brief: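 OKF6/hTERT cells at 10^5/well in Ker-SFM were exposed for 24 h to 0, 1, 2.5, 5, 10, 15, 20, 25, 50 and 100 µM in DMSO. Viability was counted by trypan blue exclusion on an automated counter, in triplicate. IC50 was derived from a fitted concentration-response curve.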

[8] = Cytotoxicity against hTERT-immortalized human OKF6 cells assessed as cell viability at 1 uM after 24 hrs by tryphan blue staining based assay relative to control; details: read-out: Activity; method in brief: as §3
Porphyromonas gingivalis [9] = test: Bactericidal activity against Porphyromonas gingivalis 381 at 25 to 50 uM treated for 24 hrs and measured after 7 days incubation in anaerobic condition […]; assay type: functional, organism-based
Method in brief: (§4)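 Viable-count assay on P. gingivalis 381 (10^6/well) grown anaerobically. Cultures were exposed for 24 h to agents dissolved in DMSO. 50 µL of 1:400 dilutions were spread on blood agar, and CFU/mL was counted after 7 days anaerobic incubation. Controls were medium or DMSO (negative) and tetracycline 2.25 µM (positive).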

Porphyromonas gingivalis [10] = test: Antibacterial activity against Porphyromonas gingivalis 381 assessed as bacterial growth inhibition at 25 to 50 uM measured after 2 hrs in anaerobic condition by WST1 assay; assay type: functional, organism-based
Porphyromonas gingivalis [11] = test: Bactericidal activity against Porphyromonas gingivalis 381 at 100 uM treated for 24 hrs and measured after 7 days incubation in anaerobic condition […]; assay type: functional, organism-based; method in brief: as §4
Porphyromonas gingivalis [12] = test: Antibacterial activity against Porphyromonas gingivalis 381 assessed as bacterial growth inhibition at 2.25 uM measured after 2 hrs in anaerobic condition by WST1 assay; assay type: functional, organism-based
Porphyromonas gingivalis [13] = test: Bactericidal activity against Porphyromonas gingivalis 381 at 10 uM treated for 24 hrs and measured after 7 days incubation in anaerobic condition by CFU counting relative to control; details: read-out: GI
Porphyromonas gingivalis [14] = test: Bactericidal activity against Porphyromonas gingivalis 381 at 1 uM treated for 24 hrs and measured after 7 days incubation in anaerobic condition by WST1 assay relative to control; assay type: functional; details: in the assay text read “by CFU counting” for “by WST1 assay”, read-out: GI; method in brief: as §4

COc1cc(C(=O)NS(=O)(=O)c2ccccc2)ccc1Cc1cn(C)c2ccccc12
inhibition of growth at 100 µM (Porphyromonas gingivalis [1]): 60%

COc1ccc(Cc2c[nH]c3ccccc23)cc1C(=O)NS(=O)(=O)c1ccccc1C
inhibition of growth at 10 µM (Porphyromonas gingivalis [2]): 80% | inhibition of growth at 100 µM (Porphyromonas gingivalis [1]): 100%

Cn1cc(Cc2ccc(C(=O)NS(=O)(=O)c3ccccc3)cc2)c2ccccc21
inhibition of growth at 10 µM (Porphyromonas gingivalis [2]): 90 to 100% | inhibition of growth at 100 µM (Porphyromonas gingivalis [1]): 100%

COc1ccc(Cc2cn(C)c3ccccc23)cc1C(=O)NS(=O)(=O)c1ccccc1C
inhibition [3]: inactive | inhibition (Veillonella parvula): inactive | inhibition of growth at 1 µM (Porphyromonas gingivalis [4]): 15 to 40% | inhibition (INH) (Streptococcus sanguinis): 20% | inhibition of growth at 10 µM (Porphyromonas gingivalis [2]): 90 to 100% | viability at 24 h, up to 10 µM [5]: 50 to 70% | inhibition (INH) (Fusobacterium nucleatum): 20% | growth inhibition (GI) (Actinomyces naeslundii): inactive | Activity [6]: Toxic | IC50 [7]: 16 µM | viability at 24 h, 1 µM [8]: 70 to 90% | inhibition of growth at 100 µM (Porphyromonas gingivalis [1]): 100%

COc1ccc(Cc2c[nH]c3ccccc23)cc1C(=O)NS(=O)(=O)c1ccccc1
inhibition of growth at 10 µM (Porphyromonas gingivalis [2]): 40% | inhibition of growth at 100 µM (Porphyromonas gingivalis [1]): 100%

COc1cc(C(=O)NS(=O)(=O)c2ccccc2C)ccc1Cc1cn(C)c2ccc(NC(=O)OC3CCCC3)cc12
Activity (Porphyromonas gingivalis [9]): Active | growth inhibition (GI) (Porphyromonas gingivalis [10]): Active

COc1ccc(Cc2cn(C)c3ccccc23)cc1C(=O)NS(=O)(=O)c1ccccc1
inhibition of growth at 10 µM (Porphyromonas gingivalis [2]): 90 to 100% | inhibition of growth at 100 µM (Porphyromonas gingivalis [1]): 100%

Cc1ccccc1S(=O)(=O)NC(=O)c1ccc(Cc2c[nH]c3ccccc23)cc1
inhibition of growth at 10 µM (Porphyromonas gingivalis [2]): 90% | inhibition of growth at 100 µM (Porphyromonas gingivalis [1]): 100%

COc1ccc(Cc2cn(C)c3ccc([N+](=O)[O-])cc23)cc1C(=O)NS(=O)(=O)c1ccccc1C
inhibition [3]: inactive | inhibition (Veillonella parvula): inactive | inhibition of growth at 1 µM (Porphyromonas gingivalis [4]): 15 to 40% | inhibition (INH) (Streptococcus sanguinis): 20% | Activity (Porphyromonas gingivalis [11]): Active | inhibition of growth at 10 µM (Porphyromonas gingivalis [2]): 90 to 100% | viability at 24 h, up to 10 µM [5]: 50 to 70% | inhibition (INH) (Fusobacterium nucleatum): 20% | inhibition (Actinomyces naeslundii): inactive | Activity [6]: Toxic | IC50 [7]: 230 µM | viability at 24 h, 1 µM [8]: 70 to 90% | inhibition of growth at 100 µM (Porphyromonas gingivalis [1]): 100%

COc1cc(C(=O)NS(=O)(=O)c2ccccc2C)ccc1Cc1cn(C)c2ccccc12
inhibition of growth at 100 µM (Porphyromonas gingivalis [1]): 60%

O=C(NS(=O)(=O)c1ccccc1)c1ccc(Cc2c[nH]c3ccccc23)cc1
inhibition of growth at 10 µM (Porphyromonas gingivalis [2]): 40% | inhibition of growth at 100 µM (Porphyromonas gingivalis [1]): 100%

CN(C)[C@@H]1C(O)=C(C(N)=O)C(=O)[C@@]2(O)C(O)=C3C(=O)c4c(O)cccc4[C@@](C)(O)[C@H]3C[C@@H]12
growth inhibition (GI) (Porphyromonas gingivalis [12]): Active

COc1ccc(Cc2cn(C)c3ccc([N+](=O)[O-])cc23)cc1C(=O)NS(=O)(=O)c1ccccc1
inhibition [3]: inactive | inhibition (Veillonella parvula): inactive | inhibition of growth at 1 µM (Porphyromonas gingivalis [4]): 15 to 40% | inhibition (INH) (Streptococcus sanguinis): 20% | Activity (Porphyromonas gingivalis [11]): Active | inhibition of growth at 10 µM (Porphyromonas gingivalis [13]): 100% | inhibition of growth at 10 µM (Porphyromonas gingivalis [2]): 90 to 100% | viability at 24 h, up to 10 µM [5]: 50 to 70% | inhibition (INH) (Fusobacterium nucleatum): 20% | growth inhibition (GI) (Actinomyces naeslundii): inactive | inhibition of growth at 1 µM (Porphyromonas gingivalis [14]): 60% | Activity [6]: Non-Toxic | IC50 [7]: 54 µM | viability at 24 h, 1 µM [8]: 70 to 90% | inhibition of growth at 100 µM (Porphyromonas gingivalis [1]): 100%
